A selection: hits, their analogues and other compounds. The true share with any hit is near 1.1%.
Rin1 Abl inh: human Rin1-Abl interaction inhibition; P00519+Q13671; TR-FRET Rin1/Abl binding, biochemical; inhibition, % at 7.35 µM; actives 0.4% (n = 360,000); AID 588664; in the data active = inhibition above about 5%, passing the limit was not always enough
CAL PDZ FP-1: inhibitors of human CAL PDZ peptide binding; Q9HD26; purified CAL PDZ, TMR-peptide fluorescence polarization, 1 h; inhibition, % at 20 µM; actives 0.02% (n = 330,000); AID 504414;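 active = highest replicate inhibition of at least 40%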;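 note: plate controls were DMSO neutral control wells for no effect and unlabeled competitor peptide control wells for full effect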
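material = purified tagged CAL PDZ domain construct (CerCALP) | compound dosing = 20 µM, one dose | times = 1 h at RT | measured by = fluorescence polarization from S- and P-plane intensities, G-factor corrected | read-out = inhibition from polarization loss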
ERp5 inh: ERp5 (human) disulfide isomerase inhibition. inhibition, % at 9.99 µM. ERp5 insulin aggregation, absorbance 650 nm, 90 min. actives 0.05% (n = 350,000). AID 651711;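 active = mean replicate inhibition above about 25%, with every replicate also reaching it, limit read from the data, passing the limit was not always enough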
PDI turbidity: inhibitors of human protein disulfide isomerase. PDI insulin aggregation turbidity, A650, 90 min. inhibition, % at 10 µM. AID 588391. actives 0.052% (n = 350,000);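 active = mean inhibition across replicates of 30% or more, whatever share of single replicates reach that level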
Target sequence (P07237 whole entry, looked up): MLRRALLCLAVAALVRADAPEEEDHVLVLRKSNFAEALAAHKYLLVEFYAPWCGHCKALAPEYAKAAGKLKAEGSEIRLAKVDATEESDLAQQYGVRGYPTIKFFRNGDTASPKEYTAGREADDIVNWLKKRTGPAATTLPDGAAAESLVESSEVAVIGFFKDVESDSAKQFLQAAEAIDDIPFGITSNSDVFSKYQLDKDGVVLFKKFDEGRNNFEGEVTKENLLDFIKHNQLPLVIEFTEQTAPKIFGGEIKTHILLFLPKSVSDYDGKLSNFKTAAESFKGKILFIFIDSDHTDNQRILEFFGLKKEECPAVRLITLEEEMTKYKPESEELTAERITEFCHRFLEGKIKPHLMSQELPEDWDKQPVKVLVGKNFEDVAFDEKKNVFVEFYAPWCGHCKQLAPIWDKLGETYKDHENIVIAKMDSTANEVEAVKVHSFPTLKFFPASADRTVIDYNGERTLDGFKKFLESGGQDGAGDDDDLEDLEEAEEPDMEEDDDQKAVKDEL
ERAP1 inh: inhibitors of human ERAP1 aminopeptidase; AID 652197; recombinant ERAP1, Leu-AMC fluorescence, 60 min; inhibition, % at 10.7 µM; actives 0.15% (n = 340,000); Q9NZ08;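 active = mean replicate inhibition of at least 30%, or all replicates individually reaching that 30% level; inactive = mean below 30% and not every replicate reaching it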;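 note: 0% = neutral control wells and 100% = L-leucinethiol positive control wells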
CAL PDZ FP-2: blocks peptide binding to the human CAL PDZ domain | actives 0.92% (n = 300,000) | AID 602252 | inhibition, % at 24.9 µM | purified CAL PDZ, TMR-peptide fluorescence polarization, 1 h | Q9HD26;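 active = mean inhibition of at least 30% with at least half of replicates also reaching 30%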;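 note: 0% = DMSO neutral control and 100% = excess unlabeled competitor peptide PRC23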
An asterisk follows results filed as active.

What do the screens show for `COC(=O)c1ccc(CSc2ncnc3c2sc2nc(N4CCOCC4)c4c(c23)CCCC4)o1`?
Rin1 Abl inh: -16.0; CAL PDZ FP-1: -1.6; PDI turbidity: -0.4; CAL PDZ FP-2: -4.1

Results for CCOC(=O)C1=C(C)NC(C)=C(C(=O)OCC)C1C ?
Rin1 Abl inh: -1.5; CAL PDZ FP-1: -2.2; ERp5 inh: inconclusive; PDI turbidity: 0.0; ERAP1 inh: 33.7*; CAL PDZ FP-2: -0.8

What do the screens show for `C[C@H](CO)N1C[C@H](C)[C@H](CN(C)Cc2ccncc2)Oc2ncc(C3=CCCCC3)cc2C1=O`?
ERp5 inh: -3.3; ERAP1 inh: 2.3

What do the screens show for `CN1C(=O)c2cc(NC(=O)c3cccc(C(F)(F)F)c3)ccc2OC[C@H]2O[C@H](CC(=O)O)CC[C@@H]21`?
ERp5 inh: 1.1; ERAP1 inh: -2.5

What do the screens show for `C[C@H]1CCCCO[C@H](CN(C)Cc2ccc(C(=O)O)cc2)[C@@H](C)CN([C@@H](C)CO)C(=O)c2cc(NC(=O)Cc3ccccc3)ccc2O1`?
ERp5 inh: -1.0; ERAP1 inh: -2.6

How did CCOC(=O)C1(C(F)(F)F)N=C(c2ccccc2F)OC(N(C)C)=N1 (centres undefined) do in these assays?
Rin1 Abl inh: -2.5; CAL PDZ FP-1: -0.8; ERp5 inh: -3.7; PDI turbidity: -2.1; ERAP1 inh: 4.9; CAL PDZ FP-2: -3.8

How did Cn1c(=O)c2[nH]c(NN=Cc3ccccc3)nc2n(C)c1=O do in these assays?
Rin1 Abl inh: -0.2; CAL PDZ FP-1: 1.3; ERp5 inh: -6.8; PDI turbidity: 5.6; ERAP1 inh: -1.6; CAL PDZ FP-2: 94.3*

Results for O=C(C[C@H]1C[C@@H]2c3cc(NC(=O)NC4CCCC4)ccc3O[C@@H]2[C@@H](CO)O1)NCCN1CCCCC1 ?
ERp5 inh: -7.3; ERAP1 inh: -3.4

How did O=C(/C=C/c1ccc([N+](=O)[O-])cc1)NNC(=O)C1CC1 do in these assays?
Rin1 Abl inh: -4.4; CAL PDZ FP-1: -0.2; ERp5 inh: 0.2; PDI turbidity: -5.0; ERAP1 inh: -2.2; CAL PDZ FP-2: 74.1*

Results for Cc1ccc(NC(=O)COc2ccccc2C(=O)NCCc2ccccc2)cc1 ?
Rin1 Abl inh: 0.3; CAL PDZ FP-1: 3.4; ERp5 inh: 1.4; PDI turbidity: 4.8; ERAP1 inh: -0.8; CAL PDZ FP-2: 72.0*

What do the screens show for `CN1C(=O)c2cc(NC(=O)NC3CCCC3)ccc2OC[C@@H]2O[C@H](CC(=O)NCC3CC3)CC[C@H]21`?
ERp5 inh: 0.9; ERAP1 inh: 2.1

What do the screens show for `O=C(Nc1ccncc1)C1CCN(S(=O)(=O)c2cccc(C(F)(F)F)c2)CC1`?
Rin1 Abl inh: 1.5; CAL PDZ FP-1: -1.1; ERp5 inh: 27.3*; PDI turbidity: -0.1; ERAP1 inh: 0.9

What do the screens show for `O=[N+]([O-])c1cccnc1N/N=C/c1ccccc1O`?
Rin1 Abl inh: 1.9; CAL PDZ FP-1: -0.6; ERp5 inh: -5.5; PDI turbidity: 9.4; ERAP1 inh: -8.1; CAL PDZ FP-2: 76.3*

What do the screens show for `C[C@@H]1CN([C@@H](C)CO)C(=O)c2cc(NC(=O)Nc3ccc(F)cc3)ccc2O[C@H]1CN(C)C(=O)NC1CCCCC1`?
ERp5 inh: 1.3; ERAP1 inh: 3.0

How did CCn1nc(C)c(CNC(=O)c2ccc(OC3CCN(Cc4ccccn4)CC3)cc2)c1C do in these assays?
Rin1 Abl inh: 0.0; CAL PDZ FP-1: -0.7; ERp5 inh: 0.8; PDI turbidity: -3.5; ERAP1 inh: -0.3; CAL PDZ FP-2: 50.2*

Results for CCOc1cc(C(=S)N2CCN(C)CC2)ccc1OCC(=O)N1CCOCC1 ?
Rin1 Abl inh: 1.0; CAL PDZ FP-1: -0.8; PDI turbidity: 2.9; CAL PDZ FP-2: 30.9*

Results for COc1ccc(-c2cc(C(F)(F)F)nc(S(=O)(=O)CCCC(=O)Nc3cc(C)on3)n2)cc1OC ?
Rin1 Abl inh: -1.3; CAL PDZ FP-1: -1.0; ERp5 inh: -8.8; PDI turbidity: -2.0; ERAP1 inh: 36.6*; CAL PDZ FP-2: 1.6

What do the screens show for `COc1ccc(CNC(=O)C[C@H]2C=C[C@@H](NS(=O)(=O)c3cccc(OC)c3)[C@H](CO)O2)cc1`?
ERp5 inh: -4.5; ERAP1 inh: 0.8

What do the screens show for `CC1CCc2c(N3CCC(O)CC3)c(F)cc3c(=O)c(C(=O)O)cn1c23` (centres undefined)?
Rin1 Abl inh: -3.6; CAL PDZ FP-1: -0.8; ERp5 inh: 4.3; PDI turbidity: 0.5; ERAP1 inh: -0.2; CAL PDZ FP-2: -5.8

What do the screens show for `CCNC(=O)C[C@@H]1CC[C@@H]2[C@@H](COc3ccc(NC(=O)Cc4cccs4)cc3C(=O)N2C)O1`?
ERp5 inh: -3.8; ERAP1 inh: 0.0

What do the screens show for `Cc1nc(/C(N)=N/OC(=O)c2cccc(Cl)c2)c(C(F)(F)F)o1`?
Rin1 Abl inh: -4.7; CAL PDZ FP-1: -2.2; ERp5 inh: 5.8; PDI turbidity: 7.8

What do the screens show for `COc1nc(Nc2cccc(F)c2)nc(OC)n1`?
Rin1 Abl inh: 2.6; CAL PDZ FP-1: -1.6; ERp5 inh: -0.7; PDI turbidity: 5.8; ERAP1 inh: -0.4; CAL PDZ FP-2: 11.4

What do the screens show for `COCC(=O)N1CC2(C1)CN(Cc1ccccc1F)[C@H](CO)c1[nH]c3cc(OC)ccc3c12`?
ERp5 inh: 33.6*; ERAP1 inh: 5.2

What do the screens show for `C[C@@H]1CCCCO[C@H](CN(C)C(=O)Nc2ccccc2)[C@H](C)CN([C@@H](C)CO)C(=O)c2cc(NS(=O)(=O)c3cn(C)cn3)ccc2O1`?
ERp5 inh: 4.8; ERAP1 inh: -0.5

What do the screens show for `COc1ccc(-n2nc(C(=O)NCC(=O)O)c3ccccc3c2=O)cc1`?
Rin1 Abl inh: 0.9; CAL PDZ FP-1: 0.2; ERp5 inh: 2.2; PDI turbidity: -3.8; ERAP1 inh: 1.8; CAL PDZ FP-2: 0.6

How did C[C@@H]1CN([C@@H](C)CO)C(=O)Cc2cc(NC(=O)Cc3ccccc3)ccc2O[C@@H]1CN(C)C(=O)Nc1ccc(C(F)(F)F)cc1 do in these assays?
ERp5 inh: 36.6*; ERAP1 inh: -1.8

Results for CCOC(=O)c1sc(CS(=O)(=O)c2ccc(Cl)cc2)nc1C ?
Rin1 Abl inh: -2.5; CAL PDZ FP-1: -1.7; ERp5 inh: -0.4; PDI turbidity: -4.1; ERAP1 inh: -2.2; CAL PDZ FP-2: -6.0

What do the screens show for `CC1CCC2(CC1)NC(=O)N(CC(=O)NC1CCCCC1C)C2=O` (centres undefined)?
Rin1 Abl inh: 3.1; CAL PDZ FP-1: 0.7; ERp5 inh: -1.6; PDI turbidity: 7.1; ERAP1 inh: 2.1; CAL PDZ FP-2: 33.4*

Results for Cc1cc(NS(=O)(=O)c2ccc(NC(=O)CCCC(=O)O)cc2)nc(C)n1 ?
Rin1 Abl inh: 0.1; CAL PDZ FP-1: -0.6; PDI turbidity: 17.2; CAL PDZ FP-2: -0.7

How did CCCCSc1cc(C)nc(N)n1 do in these assays?
Rin1 Abl inh: -2.3; CAL PDZ FP-1: -2.7; ERp5 inh: 0.2; PDI turbidity: 9.1; ERAP1 inh: 3.0; CAL PDZ FP-2: 38.6*

What do the screens show for `CN(C)CC#Cc1ccc([C@H]2[C@@H](CO)N3CCCCN(CC4CC4)C[C@@H]23)cc1`?
ERp5 inh: -6.5; ERAP1 inh: -0.5

Screens from PubChem.
